Assay outcomes from PubChem BioAssay.
AI-2 QS mod – modulators of Vibrio harveyi AI-2 quorum sensing system; 300,000 compounds, 0.4% hits; activity change, % at 7.5 µM; Vibrio harveyi JMH597 AI-2 luminescence/OD600 ratio, 9 h; active compounds read low; strain lacks LuxN and CqsS sensors; 0 = neutral-control median; in the data active = activity change below about -75%, passing the limit was not always enough;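 also: luminescence divided by OD600 gain over 9 h not by final OD600 alone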
Tb MetRS inh – blocks T. brucei methionyl-tRNA synthetase activity; inhibition, % at 11.9 µM; purified T. brucei MetRS, ATP depletion, Kinase-Glo luminescence; 360,000 compounds, 0.4% hits;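 active = inhibition above a per-plate cutoff of the control wells' mean inhibition plus 3 SD, cut at about 5.5% in these data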;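 also: 0% = DMSO wells median and 100% = median of wells with control inhibitor compound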
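assay system = parasite MetRS enzyme | timing = 15 min preincubation, 2 h reaction, all 25 °C | evaluation = percent inhibition relative to median high and low control wells | medium = HEPES buffer containing pyrophosphatase, BSA, spermine, DTT | compound = single dose, 11.9 µM final nominal, 0.9% final DMSO | detection = Kinase-Glo luminescence, ATP depletion format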
AHR activator – human AHR activation; 320,000 compounds, 2.5% hits; AID 2796; P35869; activation, % at 5 µM; AHR-responsive luciferase reporter cells, luminescence; in the data active = activation above about 47%;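 also: 0% = vehicle wells and 100% = reference agonist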
bovine MsrA act – activates bovine MsrA enzyme | activation, % at 10.6 µM | purified bovine MsrA, absorbance read-out | AID 602163 | 360,000 compounds, 0.3% hits; in the data active = activation above about 7.5%;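 also: 0% = vehicle and 100% = reference activator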
MsrA inhibitor – bovine MsrA inhibition. 360,000 compounds, 0.75% hits. AID 651718. inhibition, % at 15.5 µM. purified bovine MsrA, absorbance read-out;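 also: 0% = vehicle wells with enzyme and 100% = reference inhibitor wells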
m5-HT2A agonist – activates the mouse 5-HT2A serotonin receptor; P35363; CHO-K1 mHTR2A beta-arrestin complementation, luminescence; percent of 30 µM serotonin response; activation, % at 7.6 µM; 360,000 compounds, 0.66% hits; AID 624169;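 active = activation above a run cutoff, the mean activation of all tested compounds plus 3 SD, cut at about 14% in these data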;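 also: 0% = plate median of compound wells and 100% = 30 µM serotonin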
Target sequence (P35363 whole entry, looked up): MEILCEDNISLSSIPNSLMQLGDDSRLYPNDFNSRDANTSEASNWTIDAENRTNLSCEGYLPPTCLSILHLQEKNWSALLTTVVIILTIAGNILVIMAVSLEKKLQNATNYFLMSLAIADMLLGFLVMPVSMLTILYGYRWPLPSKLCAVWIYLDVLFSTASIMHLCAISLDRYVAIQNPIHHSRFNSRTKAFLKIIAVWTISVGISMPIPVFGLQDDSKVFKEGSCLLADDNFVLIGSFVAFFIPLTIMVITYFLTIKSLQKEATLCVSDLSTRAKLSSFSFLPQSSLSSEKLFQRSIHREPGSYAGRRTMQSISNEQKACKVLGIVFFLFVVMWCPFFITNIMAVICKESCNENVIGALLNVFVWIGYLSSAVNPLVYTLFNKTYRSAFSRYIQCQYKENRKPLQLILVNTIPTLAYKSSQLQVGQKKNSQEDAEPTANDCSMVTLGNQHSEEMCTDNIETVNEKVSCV
MsrA conf – bovine MsrA inhibition, confirmed; shares compounds with MsrA inhibitor; purified bovine MsrA, absorbance read-out; inhibition, % at 15.5 µM; 2,300 compounds, 41% hits; AID 651822;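 also: coupled to thioredoxin reductase with NADPH and selenocystamine and DMSO as substrate; 0% = vehicle only and 100% = full effect of reference inhibitor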
* = called active by the depositor; . = no result given. This is a sample that favours compounds with a hit; in the whole collection about 4.4% have one here. Rule as the data show it, unless noted: active = inhibition above about 4.5%; inactive = the rest.

SMILES | AI-2 QS mod | Tb MetRS inh | AHR activator | bovine MsrA act | MsrA inhibitor | m5-HT2A agonist | MsrA conf
CN=C1NC(C)(C)C2CCC(C)(CC2)S1 | . | 0 | . | -7 | 1 | -1 | .
CCOC(=O)c1ccc(Nc2c(OCC)c(=O)c2=O)cc1 | 18 | 0 | 0 | -7 | 5.9* | 3 | 3
Cc1ccc(-n2c(N)c(C#N)c(-c3ccccc3)c(C#N)c2=O)cc1 | 20 | -1 | 2 | -5 | 4.9* | 5 | 2
COc1ccc(Cl)cc1-c1nc(-c2ccncc2)no1 | 20 | -1 | 25 | -2 | 1 | -1 | .
O=C(COC(=O)c1cccnc1Cl)Nc1cc(S(=O)(=O)N2CCCCCC2)ccc1Cl | . | 0 | . | -2 | -1 | -11 | .
O=C(O/N=C(\c1ccccc1)c1ccccn1)c1ccc(Cl)c(Cl)c1 | -2 | 0 | 1 | -3 | -1 | 4 | .
CC1Cc2ccccc2C(CCc2ccccc2)=N1 (centres undefined) | 16 | -1 | 19 | -3 | 1 | -7 | .
CCOC(=O)[C@]12CCCC=C1N(CCC1=CCCCC1)C(=O)[C@H](CC(=O)NCc1cccc(C(F)(F)F)c1)C2 | . | 1 | . | . | 1 | 0 | .
Cc1ccc(C)n1-n1c(C)nc2scc(-c3ccccc3)c2c1=O | 3 | 0 | 0 | -4 | 27* | -3 | 26*
Cc1nc2ccc(C(=O)N3CCN(c4ccccc4)CC3)cn2c1N(C)C(=O)CCc1ccccc1 | . | 0 | . | 3 | 0 | -2 | .
O=C(CCS(=O)(=O)c1ccc(F)cc1)Nc1nc(-c2ccccn2)cs1 | 41 | 0 | 7 | -3 | 1 | 1 | .
Cc1ccc(-c2nnc(N3CCCCC3)c3ccccc23)cc1S(=O)(=O)N(C)C | 18 | 0 | 4 | -1 | 1 | -7 | .
CCCNC(=O)C1(C)CCCN(C(=O)c2cccnc2Oc2ccccc2)C1 (centres undefined) | . | 0 | . | -1 | 0 | -1 | .
COc1ccc(/C=C(/NC(=O)c2ccco2)C(=O)Nc2ccc(C(=O)O)cc2)cc1 | 12 | 0 | 0 | -1 | 6.2* | 1 | 2
Cc1ccc2nc(Cl)c(/C=N/NC(=O)CN3CCOCC3)cc2c1 | 24 | 0 | 4 | -6 | 2 | -2 | .
NC(=N\N=Cc1ccco1)/C(N)=N/N=Cc1ccco1 | . | 0 | . | 0 | 4.8* | -5 | 6.4*
O=C(CN1CCN(c2ccccn2)CC1)Nc1ccccc1 | -2 | 0 | -2 | -16 | -1 | 10 | .
O=C(Nc1ccc(OC(F)(F)F)cc1)C1CCCN(C(=O)c2ccc(Cl)cc2)C1 (centres undefined) | . | 0 | -1 | 7 | -2 | -4 | .
O=C(Nc1ccc(C(=O)O)cc1)/C(=C\c1ccc2c(c1)OCO2)NC(=O)c1ccc(Br)o1 | 15 | 0 | 2 | -7 | 5.1* | 2 | 3
Cc1cccc(C)c1NC(=O)NC1(C(=O)NCC2CCCO2)CCCCC1 (centres undefined) | 33 | -2 | 4 | -12 | -1 | -9 | .
COc1cc2c(cc1OC)-c1cc(Nc3ccc4c(c3)OCCO4)nc(=O)n1CC2 | 22 | -1 | -6 | -5 | 5.1* | -5 | 4
COc1cc(OC)cc(-c2oc(=O)c3cc(OC)c(OC)cc3c2C#CCCO)c1 | . | 0 | 10 | -5 | 11* | 10 | 7.8*
O=C(O)c1ccc2c(=O)n3c(nc2c1)/C(=C/c1cccc(O)c1)CC3 | 9 | 0 | -1 | -7 | 5.0* | 4 | 4
CCS(=O)(=O)Nc1cccc(-c2nc3cccnc3s2)c1C | 11 | -1 | 26 | -2 | 2 | 0 | .
COc1ccc(NC(=O)/C=C/c2ccc(Br)o2)cn1 | 7 | 0 | -11 | -7 | 5.3* | 4 | 2
SMILES | AI-2 QS mod | Tb MetRS inh | AHR activator | bovine MsrA act | MsrA inhibitor | m5-HT2A agonist | MsrA conf
CC(C)(C)OC(=O)N/N=C\C=C\c1ccc2c(c1)OCO2 | 28 | 0 | 36 | -4 | 5.1* | 2 | 4
COc1ccc(-n2nnc3c(SC(C(C)=O)C(=O)N(C)C)ncnc32)cc1 (centres undefined) | 24 | 1 | 66* | -5 | 5.4* | 5 | 3
C/C(=N\Nc1cccc(C(=O)O)c1)c1cc2ccccc2o1 | . | -1 | 0 | -6 | 5.5* | 1 | 3
COC(=O)N1[C@H](C)C=C[C@]1(Cc1ccccc1)C(=O)NCCCNc1ncc(C(F)(F)F)cc1Cl | 10 | 0 | 6 | -1 | 37* | 0 | 37*
Cc1ccc(Cl)cc1N1CCN(C(=O)C2CCCN(S(=O)(=O)c3cnc[nH]3)C2)CC1 (centres undefined) | 23 | 0 | -1 | -3 | -1 | 6 | .
COc1cc(CC(=O)OCC(=O)N2C(C)CCCC2C)cc(OC)c1OC (centres undefined) | 45 | 0 | 1 | -2 | 0 | 4 | .
COCCN(Cc1cc2cc(C)ccc2[nH]c1=O)S(=O)(=O)c1ccc(Cl)cc1 | 14 | 0 | 44 | 0 | 0 | -4 | .
O=C(Nc1ccccc1C(=O)NCC1CC1)c1cccs1 | . | . | . | . | 0 | . | .
CCCc1cc(=O)[nH]c(SCC(=O)Nc2ccc(Cl)c(S(=O)(=O)N3CCOCC3)c2)n1 | . | 0 | 0 | -3 | 1 | -2 | .
COc1cc(N2CCCC2)ccc1C=O | 21 | 0 | 0 | -9 | 6.8* | 2 | 3
O=C(CN1C(=O)COc2ccc(S(=O)(=O)N3CCCCC3)cc21)NCc1ccc(Cl)cc1 | 18 | 1 | 1 | 1 | -2 | 2 | .
CC1=C(C(=O)OCc2ccccc2)C(c2ccc(Cl)cc2)NC(=O)N1CCCC(=O)O (centres undefined) | 3 | . | -2 | . | -1 | . | .
C[C@@H]1ON(C)[C@H]2C[C@H]3c4[nH]c5cccc(-c6cccc(F)c6)c5c4CCN3C(=O)[C@@H]12 | . | . | . | . | 0 | . | .
CN(C)c1ccc(C=NCC2COc3ccccc3O2)cc1 (centres undefined) | 11 | -1 | 3 | -5 | 5.5* | -2 | 5.2*
O=C(Nc1nc2c(s1)CCCC2=O)c1cnccn1 | 40 | 0 | 8 | -4 | 4.7* | 2 | 3
COc1cc(/C=N\NC(=O)c2sc(N)nc2C)cc(OC)c1OC | 12 | 0 | 62* | -7 | 7.0* | 4 | 5.2*
CSc1nc2sc3c(c2c2nnnn12)CCCC3 | 2 | 0 | -3 | -6 | 12* | 1 | 17*
Cc1ccccc1-c1c(C)oc2cc(O)ccc2c1=O | 16 | -1 | -2 | -6 | 4.9* | 2 | 2
Cn1c(NC(=O)/C=C\c2ccccc2)cc(=O)n(C)c1=O | 20 | 0 | 50* | -4 | 5.3* | -4 | 4
Cc1ccc(/C=N/N=C2/NC(=O)C(CC(=O)N3CCOCC3)S2)cc1 (centres undefined) | 12 | 0 | 3 | -4 | 5.8* | 2 | 2
COc1cccc(-n2cc(CNCc3c(C(=O)N(C)C)nc4ccc(Cl)cn34)cn2)c1 | 11 | 0 | 0 | -2 | 0 | -5 | .
